Sampled rows, rich in hits. Any-hit rate of the full collection: about 1.8%.
M5 PAM: potentiates acetylcholine response at human M5 receptor; P08912; CHO-K1 hM5, Fluo-8 calcium, ACh EC20 PAM; 0% = ACh EC20, 100% = ACh EC100; activation, % at 3 µM; 360,000 tested, 0.3% active;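 active = activation above the run cutoff, the mean activation of all test compounds plus 3 SD, cut at about 18% in these data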
Target sequence (P08912 whole entry, looked up): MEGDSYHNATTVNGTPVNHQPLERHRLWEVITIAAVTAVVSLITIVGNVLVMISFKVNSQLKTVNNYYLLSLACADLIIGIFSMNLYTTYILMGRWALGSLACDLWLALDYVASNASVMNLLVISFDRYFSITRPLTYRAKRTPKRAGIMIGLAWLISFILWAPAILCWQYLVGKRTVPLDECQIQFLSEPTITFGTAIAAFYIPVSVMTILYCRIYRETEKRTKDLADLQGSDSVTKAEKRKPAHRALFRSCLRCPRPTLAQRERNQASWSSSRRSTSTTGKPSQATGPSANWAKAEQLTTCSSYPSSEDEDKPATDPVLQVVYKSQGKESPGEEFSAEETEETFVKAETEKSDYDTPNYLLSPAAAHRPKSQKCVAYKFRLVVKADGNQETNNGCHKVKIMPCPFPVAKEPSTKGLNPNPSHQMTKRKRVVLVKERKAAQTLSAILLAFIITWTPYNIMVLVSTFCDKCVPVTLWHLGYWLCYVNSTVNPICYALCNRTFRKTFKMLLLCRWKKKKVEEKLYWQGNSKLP
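Measured by: Fluo-8 calcium fluorescence; material: human M5 receptor in CHO-K1 cells; schedule: Post-acetylcholine fluorescence recording 140 s; benchmarks: low control EC20 acetylcholine (0%), high control EC100 acetylcholine (100%); read-out: Max/basal fluorescence ratio as % of EC20–EC100 ACh window; compound: single dose, 3 µM nominal final test concentration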
CHRM5 agonist: agonists of human muscarinic M5 receptor (CHRM5); 360,000 tested, 0.19% active; AID 624037; CHO-K1 hM5 cells, Fluo-8 calcium fluorescence; 0% DMSO wells, 100% maximal acetylcholine response; activation, % at 3 µM; P08912;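 active = activation above the run's mean over test compounds plus 3 SD, cut at about 23% in these data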;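 also: signal is peak over basal fluorescence ratio across the kinetic read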
M4 PAM: positive allosteric modulators of human muscarinic M4 receptor | CHO-K1 hM4/Gqi5, Fluo-8 calcium fluorescence, ACh EC20; 0% = ACh EC20, 100% = maximal ACh | P08173 | 360,000 tested, 0.4% active | activation, % at 3 µM;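 active = activation above its plate's cutoff, the mean activation of sample wells plus 3 SD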
CHRM4 antagonist: CHRM4 antagonism in calcium assay | inhibition, % at 3 µM | 360,000 tested, 0.73% active | P08173 | CHO-hM4 cells, ACh EC80, Fluo-8 calcium fluorescence;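 active = inhibition above its plate's cutoff, the mean inhibition of sample wells plus 3 SD, cut at about 27% in these data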;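 also: 0% = acetylcholine EC80 with DMSO and 100% = DMSO without agonist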
M4 ag: agonists of human muscarinic M4 receptor (CHRM4); P08173; CHO-K1 hM4/Gqi5, Fluo-8 calcium fluorescence; vehicle 0%, full acetylcholine response 100%; activation, % at 3 µM; 360,000 tested, 0.14% active; AID 624127;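 active = activation above the run mean over all test wells plus 3 SD, cut at about 32% in these data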;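 also: peak over basal fluorescence ratio per well then scaled between controls; 0% = DMSO wells and 100% = acetylcholine at EC100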
CHRM5 antagonist: antagonists of human muscarinic M5 receptor (CHRM5). inhibition, % at 3 µM. P08912. AID 624040. 360,000 tested, 0.59% active. CHO-hM5 cells, Fluo-8 calcium fluorescence, ACh EC80;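 active = inhibition above a per-plate cutoff, the mean of that plate's test compounds plus 3 SD, cut at about 27% in these data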;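 also: 0% = acetylcholine EC80 with DMSO and 100% = DMSO without agonist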
The depositor's hits bear a star.

CCOc1cc(-c2noc(CCC(=O)NCC3CCCO3)n2)ccc1OC (stereo unspecified) was read as M5 PAM -4, CHRM5 agonist -3, M4 PAM 1, CHRM4 antagonist 0, M4 ag 1 and CHRM5 antagonist -2.
`Cc1ccc(CC(=O)N2CCN(c3cccc(C(F)(F)F)c3)CC2)cc1` gave M5 PAM -17, CHRM5 agonist 4, M4 PAM -12, CHRM4 antagonist 28*, M4 ag 17 and CHRM5 antagonist 16.
O=C(c1ccccc1F)N(NC(=O)C(O)(c1ccccc1)c1ccccc1)c1ccccc1 was read as M5 PAM -3, CHRM5 agonist 0, M4 PAM -14, CHRM4 antagonist -7, M4 ag 4 and CHRM5 antagonist -11.
Screening COc1ccc(CCNC(=O)COC(=O)c2cc(S(=O)(=O)NCc3ccccc3)ccc2O)cc1OC returned M5 PAM 7, CHRM5 agonist 2, M4 PAM 32*, CHRM4 antagonist 19, M4 ag 2 and CHRM5 antagonist -14.
For CCn1cc([N+](=O)[O-])c(C(=O)N2CCCCCC2)n1 the results were M5 PAM 1, CHRM5 agonist -6, M4 PAM 1, CHRM4 antagonist -12, M4 ag 0 and CHRM5 antagonist -5.
`Cc1cc(S(=O)(=O)c2ccc(Cl)cc2)nc(S(=O)(=O)c2ccc(Cl)cc2)c1C#N` gave M5 PAM 11, CHRM5 agonist 7, M4 PAM -13, CHRM4 antagonist 88*, M4 ag 3 and CHRM5 antagonist 8.
CCC(=O)c1cn(CC(=O)Nc2ccc(C)cc2C)c2ccccc12 was read as M5 PAM -1, CHRM5 agonist 2, M4 PAM 0, CHRM4 antagonist -19, M4 ag 6 and CHRM5 antagonist -4.
For COc1cc2c(cc1NC(=O)CN1CCN(S(=O)(=O)c3ccc(C)cc3)CC1)oc1ccccc12 the results were M5 PAM -1, CHRM5 agonist -1, M4 PAM 22*, CHRM4 antagonist -8, M4 ag 1 and CHRM5 antagonist 9.
`CCOc1ccc(NC(=O)CN(C)C(=O)C2CCN(C(=O)Nc3ccccc3)CC2)cc1OCC` gave M5 PAM 1, CHRM5 agonist 0, M4 PAM 1, CHRM4 antagonist -9, M4 ag 0 and CHRM5 antagonist 11.
CC(C)C(NC(=O)OCc1ccccc1)C(=O)NC1CCCCC1 (stereo unspecified) was read as M5 PAM 2, CHRM5 agonist 1, M4 PAM 31*, CHRM4 antagonist 3, M4 ag 2 and CHRM5 antagonist 9.
For CC(C)C[C@H](N)c1nnc(S(=O)(=O)Cc2ccc(F)cc2)o1 the results were M5 PAM 1, CHRM5 agonist 0, M4 PAM -2, CHRM4 antagonist 28*, M4 ag 1 and CHRM5 antagonist 3.
Screening N#Cc1cc2c(=O)n3ccccc3nc2n(-c2ccccc2Cl)c1=O returned M5 PAM 3, CHRM5 agonist -11, M4 PAM -8, CHRM4 antagonist 8, M4 ag 0 and CHRM5 antagonist 12.
Screening O=C(CN1CCCC1)N/N=C/c1c(O)ccc2ccccc12 returned M5 PAM 10, CHRM5 agonist 3, M4 PAM -4, CHRM4 antagonist 0, M4 ag 1 and CHRM5 antagonist -3.
For CCSc1nnc(NC(=O)NC(C)(C(F)(F)F)C(F)(F)F)s1 the results were M5 PAM -11, CHRM5 agonist 2, M4 PAM -6, CHRM4 antagonist 5, M4 ag 10 and CHRM5 antagonist 14.
For CCOC(=O)c1ccc(NC(=S)N2CCSC2c2ccc(Br)cc2)cc1 (stereo unspecified) the results were M5 PAM 2, CHRM5 agonist 14, M4 PAM -8, CHRM4 antagonist 28*, M4 ag 46* and CHRM5 antagonist 13.
Screening Cc1noc(NS(=O)(=O)c2ccc(NC(=O)c3ccc(N4C(=O)c5ccccc5C4=O)cc3)cc2)c1C returned M5 PAM 19*, CHRM5 agonist 3, M4 PAM 4, CHRM4 antagonist -4, M4 ag 0 and CHRM5 antagonist -29.
Screening Cc1cccc(N2CCN(C(=O)CCC(=O)N3CC(C)Oc4ccc(C)cc43)CC2C)c1 (stereo unspecified) returned M5 PAM -8, CHRM5 agonist 2, M4 PAM -19, CHRM4 antagonist 101*, M4 ag 12 and CHRM5 antagonist 3.
For COc1ccccc1-c1cc(C2CC2)nc(N)c1C#N the results were M5 PAM 5, CHRM5 agonist -2, M4 PAM 10, CHRM4 antagonist 1, M4 ag -2 and CHRM5 antagonist -9.
For CC1CCc2c(sc3ncnc(SCC(=O)c4ccccc4)c23)C1 (stereo unspecified) the results were M5 PAM 7, CHRM5 agonist -4, M4 PAM 14, CHRM4 antagonist -2, M4 ag 0 and CHRM5 antagonist 0.
`CC(=O)Nc1ccc(CNc2nc3cc(-c4ccc(F)cc4)sc3c(=O)n2C)cc1` gave M5 PAM -5, CHRM5 agonist 1, M4 PAM 1, CHRM4 antagonist -7, M4 ag 4 and CHRM5 antagonist 7.
`COc1ccccc1NC(=O)c1cc2c(cc1Cl)N1CCCCCC1=NS2(=O)=O` gave M5 PAM 13, CHRM5 agonist 1, M4 PAM 0, CHRM4 antagonist -12, M4 ag 1 and CHRM5 antagonist -12.
`CC1CCCCN1CC(=O)NC(c1ccccc1)c1ccccc1` (stereo unspecified) gave M5 PAM -10, CHRM5 agonist -10, M4 PAM -19, CHRM4 antagonist 8, M4 ag -1 and CHRM5 antagonist 9.
For CCOc1cc2[nH]c(=S)n(CCCCC(=O)NCc3ccco3)c(=O)c2cc1OCC the results were M5 PAM 5, CHRM5 agonist 4, M4 PAM 32*, CHRM4 antagonist 3, M4 ag 0 and CHRM5 antagonist -15.
Screening CCOC(=O)C1CCC/C1=N\NC(=O)CN(c1cc(OC)ccc1OC)S(=O)(=O)c1ccccc1 (stereo unspecified) returned M5 PAM -1, CHRM5 agonist -4, M4 PAM -4, CHRM4 antagonist 5, M4 ag 0 and CHRM5 antagonist 8.
`O=C(NN1C(=O)/C(=C/c2ccc(O)cc2)SC1=S)c1cccc(O)c1` gave M5 PAM -5, CHRM5 agonist 25*, M4 PAM -8, CHRM4 antagonist 14, M4 ag 13 and CHRM5 antagonist 11.
